From ChEMBL document CHEMBL4038304, “Chiral Indolylarylsulfone Non-Nucleoside Reverse Transcriptase Inhibitors as New Potent and Broad Spectrum Anti-HIV-1 Agents” (J Med Chem, 2017)
Active and inactive are the calls of the source. The rule behind the calls is not given here.

What was measured:
[1] = Cytotoxicity against human MT4 cells assessed as cell viability by MTT assay; assay type: cell-based
Summary of the method: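 Uninfected MT-4 cells scored for viability by MTT. […] Values are means of two to three independent experiments, each run in triplicate.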

BV-2 [2] = experiment: Effect on fizz mRNA levels in C57BL/6 mouse BV2 cells at 1000 nM after 24 hrs by RT-PCR assay; assay type: functional, cell-based
BV-2 [3] = experiment: Antineuroinflammatory activity in C57BL/6 mouse BV2 cells assessed as inhibition of LPS-induced nitric oxide production at 1 to 10 uM after 24 hrs by Griess assay; assay type: functional, cell-based
[4] = test system: Human immunodeficiency virus 1; experiment: Antiviral activity against HIV1 harboring reverse transcriptase Y181C mutant infected in human […] cells assessed as protection against virus-induced cytopathic effect measured on day 5 post infection by MTT assay; assay type: functional, cell-based; conditions: Human immunodeficiency virus 1, 120 h
[5] = test system: hippocampal neurons (Mus musculus); experiment: Neuroprotective activity against glutamate-induced excitotoxicity in C57BL/6 mouse hippocampal neurons assessed as increase in cell viability at 1000 nM preincubated for 30 mins followed by reincubation in conditioned culture media for 18 hrs in presence of glutamate by hemacytometric analysis
[6] = test system: Human immunodeficiency virus 1; experiment: Antiviral activity against HIV1 NL4-3 infected in human […] cells assessed as protection against virus-induced cytopathic effect measured on day 5 post infection by MTT assay; assay type: functional, cell-based; conditions: Human immunodeficiency virus 1, NL4-3, 120 h
Summary of the method: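 Values are means of two to three independent experiments, each run in triplicate. The lowest detectable concentration is reported where activity fell below the assay limit.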

[7] = test system: Human immunodeficiency virus 1; experiment: Antiviral activity against HIV1 harboring reverse transcriptase Y188L mutant infected in human […] cells assessed as protection against virus-induced cytopathic effect measured on day 5 post infection by MTT assay; assay type: functional, cell-based; conditions: Human immunodeficiency virus 1, 120 h
BV-2 [8] = experiment: Cytotoxicity against C57BL/6 mouse BV2 cells assessed as effect on cell proliferation rate at 10 to 10000 nM up to 48 hrs by MTT assay; assay type: cell-based; conditions: bv-2, 48 h, 10 µM
Summary of the method: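 BV2 microglial cells cultured with compound at 10, 102, 103 and 104 nM, then proliferation rate measured.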

BV-2 [9] = experiment: Downregulation of iNOS mRNA levels in C57BL/6 mouse BV2 cells at 1000 nM after 24 hrs by RT-PCR assay; assay type: functional, cell-based
BV-2 [10] = experiment: Effect on CD163 mRNA levels in C57BL/6 mouse BV2 cells at 1000 nM after 24 hrs by RT-PCR assay; assay type: functional, cell-based
[11] = test system: Human immunodeficiency virus 1; experiment: Antiviral activity against HIV1 harboring reverse transcriptase K103N mutant infected in human […] cells assessed as protection against virus-induced cytopathic effect measured on day 5 post infection by MTT assay; assay type: functional, cell-based; conditions: Human immunodeficiency virus 1, 120 h
[12] = test system: Human immunodeficiency virus 1; experiment: Antiviral activity against HIV1 harboring reverse transcriptase K103N /[…] double mutant infected in human […] cells assessed as protection against virus-induced cytopathic effect measured on day 5 post infection by MTT assay; assay type: functional, cell-based; conditions: Human immunodeficiency virus 1, 120 h
[13] = molecular target: Human immunodeficiency virus type 1 reverse transcriptase (Human immunodeficiency virus 1, UniProt Q72547, K103N); experiment: Inhibition of HIV1 reverse transcriptase p66 K103N mutant associated RNA dependent DNA polymerase activity expressed in Escherichia coli assessed as reduction in [3H]dTTP incorporation using poly(rA)/oligo(dT) as template/primer by scintillation counting analysis
[14] = molecular target: Human immunodeficiency virus type 1 reverse transcriptase (Human immunodeficiency virus 1, UniProt Q72547, Y181C); experiment: Inhibition of HIV1 reverse transcriptase p66 Y181C mutant associated RNA dependent DNA polymerase activity expressed in Escherichia coli assessed as reduction in [3H]dTTP incorporation using poly(rA)/oligo(dT) as template/primer by scintillation counting analysis
[15] = molecular target: Human immunodeficiency virus type 1 reverse transcriptase (Human immunodeficiency virus 1, UniProt Q72547); experiment: Inhibition of HIV1 NL4-3 reverse transcriptase His-tagged p66/p51 associated RNA dependent DNA polymerase activity expressed in Escherichia coli assessed as reduction in [3H]dTTP incorporation using poly(rA)/oligo(dT) as template/primer by scintillation counting analysis
[16] = Inhibition of HIV1 reverse transcriptase p66 K103N/[…] double mutant associated RNA dependent DNA polymerase activity expressed in Escherichia coli assessed as reduction in [3H]dTTP incorporation using poly(rA)/oligo(dT) as template/primer by scintillation counting analysis; design: species or system Human immunodeficiency virus 1
[17] = molecular target: Human immunodeficiency virus type 1 reverse transcriptase (Human immunodeficiency virus 1, UniProt Q72547, Y181I); experiment: Inhibition of HIV1 reverse transcriptase p66 Y181I mutant associated RNA dependent DNA polymerase activity expressed in Escherichia coli assessed as reduction in [3H]dTTP incorporation using poly(rA)/oligo(dT) as template/primer by scintillation counting analysis
[18] = test system: Human immunodeficiency virus 1; experiment: Ratio of EC50 for HIV-1 harboring reverse transcriptase Y181C mutant infected in human MT4 cells to EC50 for HIV1 NL4-3 infected in human MT4 cells; assay type: functional
Summary of the method: (§1)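 Fold change calculated as EC50 against the stated resistant mutant HIV-1 strain divided by EC50 against wild-type NL4-3. Both EC50s come from MTT read-out of virus-induced death in MT-4 cells, mean of two to three independent experiments each in triplicate.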

[19] = Selectivity index, ratio of CC50 for human MT4 cells to EC50 for HIV1 NL4-3 infected in human MT4 cells; assay type: toxicity, cell-based; conditions: read-out: Ratio CC50/EC50
Summary of the method: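 SI computed as CC50/EC50, using the MTT-based CC50 in uninfected MT-4 cells and the MTT-based EC50 against HIV-1 NL4-3-induced cell death in MT-4 cells. Experiments were run in triplicate, two to three times.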

[20] = test system: Human immunodeficiency virus 1; experiment: Ratio of EC50 for HIV-1 harboring reverse transcriptase K103N mutant infected in human MT4 cells to EC50 for HIV1 NL4-3 infected in human MT4 cells; assay type: functional; summary of the method: as §1
BV-2 [21] = experiment: Downregulation of CD86 mRNA levels in C57BL/6 mouse BV2 cells at 1000 nM after 24 hrs by RT-PCR assay; assay type: functional, cell-based
[22] = test system: Human immunodeficiency virus 1; experiment: Ratio of EC50 for HIV-1 harboring reverse transcriptase Y188L mutant infected in human MT4 cells to EC50 for HIV1 NL4-3 infected in human MT4 cells; assay type: functional; summary of the method: as §1
[23] = test system: Human immunodeficiency virus 1; experiment: Ratio of EC50 for HIV-1 harboring reverse transcriptase K103N/[…] double mutant infected in human MT4 cells to EC50 for HIV1 NL4-3 infected in human MT4 cells; assay type: functional; summary of the method: as §1

SMILES | CC50 [1] | Activity (BV-2 [2]) | Activity (BV-2 [3]) | EC50 [4] | Activity [5] | EC50 [6] | EC50 [7] | Activity (BV-2 [8]) | Activity (BV-2 [9]) | Activity (BV-2 [10]) | EC50 [11] | EC50 [12] | IC50 [13] | IC50 [14] | IC50 [15] | IC50 [16] | IC50 [17] | further results
O=C1Nc2ccc(Cl)cc2[C@@](C#CC2CC2)(C(F)(F)F)O1 [EFAVIRENZ] | > 15800 nM | inactive | Active | 160 nM | inactive | 15.9 nM | 760 nM | Non-Toxic | Active | inactive | 130 nM | > 317 nM | – | – | – | – | – | –
Cc1cc(C)cc(S(=O)(=O)c2c(C(=O)N[C@H](C)C(=O)NCc3ccncc3)[nH]c3ccc(Cl)cc23)c1 | – | – | – | 181 nM | – | 0.7 nM | > 23100 nM | – | – | – | 114 nM | 7120 nM | > 50000 nM | 61000 nM | 13000 nM | > 200000 nM | 61000 nM | –
Cc1cc(C)cc(S(=O)(=O)c2c(C(=O)N[C@H](C)c3ccccc3F)[nH]c3ccc(Cl)cc23)c1 | – | – | – | 0.7 nM | – | 0.7 nM | 165 nM | – | – | – | 0.7 nM | 2490 nM | 228 nM | 456 nM | 87 nM | 222 nM | 456 nM | –
Cc1cc(C)cc(S(=O)(=O)c2c(C(=O)NC(C)C(=O)NCc3ccncc3)[nH]c3ccc(Cl)cc23)c1 (racemic) | 19500 nM | inactive | Active | 21 nM | Active | 0.2 nM | 819 nM | Non-Toxic | Active | inactive | 1.9 nM | 838 nM | – | – | – | – | – | Ratio EC50 [18]: 105; selectivity ratio [19]: 102000; Ratio EC50 [20]: 52; Activity (BV-2 [21]): Active; Ratio EC50 [22]: 4095; Ratio EC50 [23]: 4190
Cc1cc(C)cc(S(=O)(=O)c2c(C(=O)N[C@@H](C)C(=O)NCc3ccncc3)[nH]c3ccc(Cl)cc23)c1 | – | – | – | 0.7 nM | – | 0.7 nM | 666 nM | – | – | – | 0.7 nM | 857 nM | 417 nM | 870 nM | 506 nM | > 40000 nM | 870 nM | –
Cc1cc(C)cc(S(=O)(=O)c2c(C(=O)N[C@@H](C)c3ccccc3F)[nH]c3ccc(Cl)cc23)c1 | – | – | – | 680 nM | – | 0.7 nM | > 51600 nM | – | – | – | 103 nM | > 51600 nM | – | 17200 nM | 175 nM | > 10000 nM | 17200 nM | –
